According to ChEMBL document CHEMBL5500359, “Identification of a new bisindolinone arresting IGROV1 cells proliferation” (Eur J Med Chem, 2024):
Activity calls are given as the source filed them. No cut-off for these calls is given here.

Key:
Breast cancer cell line [1] = test: Cytotoxicity against human Breast cancer cells incubated for 48 hrs by SRB assay; format: functional
Procedure, shortened: (§1)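 NCI-60 five-concentration screen: lines seeded 5×10^3–4×10^4 cells/well depending on line; compound diluted in fresh medium at scalar concentrations 0–100 or 0–1000 μM; 48 h exposure, in situ fixation, sulforhodamine B protein staining, optical density read; GI50, TGI and LC50 per NCI procedures; panel mean = mean graph midpoint.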

IGROV-1 [2] = test: Induction of cell cycle arrest in human IGROV-1 cells assessed as decrease in cell accumulation at G2/M phase at 5 uM incubated for 24 hrs by PI staining based flow cytometry relative to control; format: functional; design: scale not given: the % may be the effect or the level left
Procedure, shortened: (§2)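 IGROV1 plated 2×10^4 cells/cm², after 24 h given 5 μM for 24 h; cells detached, PBS-washed, stained 30 min at room temperature in dark with 50 μg/mL propidium iodide, 10 μg/mL RNase, 0.01% Igepal, 0.1% sodium citrate; DNA content by flow cytometry, phase percentages versus untreated.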

IGROV-1 [3] = test: Effect on p21 mRNA level in human IGROV-1 cells at 5 uM incubated for 6 hrs by RT-PCR analysis; format: functional, cell-based
Procedure, shortened: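 IGROV1 given 5 μM versus vehicle; RNA extracted by spin column, reverse transcribed, CCND1, CDKN1A and ITAG5 transcripts quantified by qRT-PCR as fold change versus vehicle; at least triplicate, Student's t-test, p<0.05.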

IGROV-1 [4] = test: Antiproliferative activity against human IGROV-1 cells at 5 uM incubated upto 48 hrs by quantitative phase imaging microscopy; format: functional, cell-based
Procedure, shortened: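 Quantitative phase imaging on IGROV1 seeded 4×10^3/well, 24 h later given 5 μM (six replicates; DMSO ≤0.1% final). Images hourly for 2 days at 37 °C, 5% CO2. Cell count and confluence normalized to experiment start; doubling time derived from growth.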

[5] = Cytotoxicity against human HDFa cells assessed as reduction in cell viability incubated for 24 hrs by MTT assay; format: toxicity, cell-based
Procedure, shortened: (§3)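 IGROV1 and HDFa in RPMI 1640 + 10% FCS, 2 mM glutamine, 37 °C, 5% CO2; seeded 1.5×10^4/well, after 24 h exposed 24 h to 0.010–500 μM (DMSO ≤0.1%). MTT 0.2 mg/mL in PBS 2 h at 37 °C, absorbance 570 nm; IC50 from dose-response, three independent experiments each in triplicate; SI = HDFa IC50/IGROV1 IC50.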

IGROV-1 [6] = test: Downregulation of ITAG5 level in human IGROV-1 cells at 5 uM incubated for 6 hrs by Western blot analysis; format: functional, cell-based
Procedure, shortened: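 IGROV1 exposed to 5 μM; RIPA lysates at 4 °C, protein quantified, SDS-PAGE (12.5% or 7.5%), nitrocellulose blot probed overnight at 4 °C for cyclin D1 or α5 integrin subunit; densitometry normalized to α-tubulin, percent of vehicle, mean ± SD of three experiments.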

IGROV-1 [7] = test: Induction of cell cycle arrest in human IGROV-1 cells assessed as decrease in cell accumulation at S phase at 5 uM incubated for 24 hrs by PI staining based flow cytometry relative to control; format: functional; design: scale not given: the % may be the effect or the level left; procedure, shortened: as §2
[8] = Upregulation of histone H2/H3 acetylation in human IGROV-1 cells incubated for 6 hrs by Western blot analysis relative to control; format: functional
Procedure, shortened: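 IGROV1 seeded 1.5×10^4 cells/cm², after 48 h exposed 6 h to 5 μM final; histones acid-extracted (0.4 N H2SO4) from nuclei isolated with 10 mM butyrate washes, acetone-precipitated, 15% SDS-PAGE, blotted with anti-acetyl-lysine; densitometry normalized to histone H1, percent of vehicle, mean ± SD of three experiments.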

Prostatic carcinoma cell = test: Cell growth inhibition of human Prostate carcinoma cells incubated for 48 hrs by SRB assay; format: functional; procedure, shortened: as §1
CNS carcinoma cell = test: Cytostatic activity against human CNS carcinoma cells incubated for 48 hrs by SRB assay; format: functional; procedure, shortened: as §1
Breast cancer cell line [9] = test: Cytostatic activity against human Breast cancer cells incubated for 48 hrs by SRB assay; format: functional; procedure, shortened: as §1
Breast cancer cell line [10] = test: Cell growth inhibition of human Breast cancer cells incubated for 48 hrs by SRB assay; format: functional; settings: read-out: LC50 (the source's name)
Procedure, shortened: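 NCI DTP five-concentration screen. Cells were seeded at 5 × 10³–4 × 10⁴ cells/well, depending on the line. Compounds were diluted in fresh medium and added at scalar concentrations over 0–1000 µM or 0–100 µM. After 48 h the cells were fixed in situ, stained with sulforhodamine B, and optical density was read. GI50, TGI and LC50 were derived by NCI procedures, and the panel mean is the mean graph midpoint.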

IGROV-1 [11] = test: Anti-motility activity in human IGROV-1 cells assessed as decrease in cell displacement at 5 uM incubated for 24 hrs; format: functional, cell-based
Procedure, shortened: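 Livecyte quantitative phase imaging, label-free single-cell tracking; IGROV1 seeded 4×10^3/well, treated after 24 h with 5 μM in six replicates; frames every 60 min for 2 days, 10× objective, 37 °C, 5% CO2. Each cell tracked for displacement, instantaneous velocity and directionality.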

IGROV-1 [12] = test: Induction of cell cycle arrest in human IGROV-1 cells assessed as increase in cell accumulation at G0/G1 phase at 5 uM incubated for 24 hrs by PI staining based flow cytometry relative to control; format: functional; procedure, shortened: as §2
[13] = system: Panel NCI-60 (60 carcinoma cell lines); test: Cell growth inhibition of human Panel NCI-60 (60 carcinoma cell lines) incubated for 48 hrs by SRB assay; format: functional; procedure, shortened: as §1
[14] = system: Panel NCI-60 (60 carcinoma cell lines); test: Cytostatic activity against human Panel NCI-60 (60 carcinoma cell lines) incubated for 48 hrs by SRB assay; format: functional; procedure, shortened: as §1
Ovarian cancer cell line = test: Cytotoxicity against human Ovarian cancer cells incubated for 48 hrs by SRB assay; format: functional; procedure, shortened: as §1
[15] = Selectivity index, ratio of IC50 for human HDFa cells to IC50 for human IGROV-1 cells; format: functional; procedure, shortened: as §3

In the case of `CC(C)(C)c1cc(/C=C2/C(=O)Nc3cc(Cl)ccc32)c(O)c(/C=C2/C(=O)Nc3cc(Cl)ccc32)c1`, the GI (Breast cancer cell line [1]) is reported as 48.98 µM, the Activity (IGROV-1 [2]) is reported as 11.9% and the Activity (IGROV-1 [3]) is reported as “inactive”. For the same compound, the Activity (IGROV-1 [4]) was “Active”, the IC50 at 24 h [5] was 21.9 µM and the Activity (IGROV-1 [6]) was “Active”. For the same compound, the Activity (IGROV-1 [7]) was 21.2%, the Activity [8] was 55.2% and the GI (Prostatic carcinoma cell) was 3.63 µM. It also gave a GI (CNS carcinoma cell) of 11.75 µM, a TGI (Breast cancer cell line [9]) of 13.2 µM and a CC50 (Breast cancer cell line [10]) of 2.95 µM. For the same compound, the Activity (IGROV-1 [11]) was “Active”, the Activity (IGROV-1 [12]) was 13.4% and the GI50 [13] was 3.02 µM. It also gave a GI [14] of 12.02 µM, a GI (Ovarian cancer cell line) of 30.9 µM and a Ratio IC50 [15] of 3.64.
